According to ChEMBL document CHEMBL4190262, “Tuning of β-glucosidase and α-galactosidase inhibition by generation and in situ screening of a library of pyrrolidine-triazole hybrid molecules” (Eur J Med Chem, 2017):
Calls of active or inactive are those of the source. The calls are words filed in the database; no cut-off is given here.

Legend:
[1] = molecular target: Beta-galactosidase (Escherichia coli) (UniProt Q8VNN2); experiment: Inhibition of Escherichia coli beta-galactosidase at 1 mM using p-nitrophenyl glycopyranoside preincubated for 5 mins followed by substrate addition measured after 20 mins by visible absorption spectroscopic method relative to control
Method in brief: (§1)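 Test compound at 1 mM in well. Mix: 0.01–0.5 units/mL enzyme plus 10 mM p-nitrophenyl glycopyranoside (aqueous solution), buffered to the enzyme's optimal pH. Enzyme and inhibitor preincubated 5 min at rt. Substrate then added and incubated 20 min at 37 °C. Stopped with sodium borate (pH 9.8). p-Nitrophenolate read at 405 nm. Duplicates averaged.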

[2] = species on record: Bos taurus; experiment: Inhibition of bovine kidney alpha-L-fucosidase at 1 mM using p-nitrophenyl glycopyranoside preincubated for 5 mins followed by substrate addition measured after 20 mins by visible absorption spectroscopic method relative to control; method in brief: as §1
[3] = Inhibition of bovine kidney alpha-L-fucosidase using p-nitrophenyl glycopyranoside preincubated for 5 mins followed by substrate addition measured after 20 mins by visible absorption spectroscopic method; parameters: species or system Bos taurus
[4] = molecular target: Alpha-galactosidase (Coffea arabica) (UniProt Q42656); experiment: Inhibition of coffee beans alpha-galactosidase at 1 mM using p-nitrophenyl glycopyranoside preincubated for 5 mins followed by substrate addition measured after 20 mins by visible absorption spectroscopic method relative to control; method in brief: as §1
[5] = molecular target: T1, Beta-galactosidase (Aspergillus oryzae) (UniProt B7VU80); experiment: Inhibition of Aspergillus oryzae beta-galactosidase at 1 mM using p-nitrophenyl glycopyranoside preincubated for 5 mins followed by substrate addition measured after 20 mins by visible absorption spectroscopic method relative to control; method in brief: as §1
T1 sequence (whole entry): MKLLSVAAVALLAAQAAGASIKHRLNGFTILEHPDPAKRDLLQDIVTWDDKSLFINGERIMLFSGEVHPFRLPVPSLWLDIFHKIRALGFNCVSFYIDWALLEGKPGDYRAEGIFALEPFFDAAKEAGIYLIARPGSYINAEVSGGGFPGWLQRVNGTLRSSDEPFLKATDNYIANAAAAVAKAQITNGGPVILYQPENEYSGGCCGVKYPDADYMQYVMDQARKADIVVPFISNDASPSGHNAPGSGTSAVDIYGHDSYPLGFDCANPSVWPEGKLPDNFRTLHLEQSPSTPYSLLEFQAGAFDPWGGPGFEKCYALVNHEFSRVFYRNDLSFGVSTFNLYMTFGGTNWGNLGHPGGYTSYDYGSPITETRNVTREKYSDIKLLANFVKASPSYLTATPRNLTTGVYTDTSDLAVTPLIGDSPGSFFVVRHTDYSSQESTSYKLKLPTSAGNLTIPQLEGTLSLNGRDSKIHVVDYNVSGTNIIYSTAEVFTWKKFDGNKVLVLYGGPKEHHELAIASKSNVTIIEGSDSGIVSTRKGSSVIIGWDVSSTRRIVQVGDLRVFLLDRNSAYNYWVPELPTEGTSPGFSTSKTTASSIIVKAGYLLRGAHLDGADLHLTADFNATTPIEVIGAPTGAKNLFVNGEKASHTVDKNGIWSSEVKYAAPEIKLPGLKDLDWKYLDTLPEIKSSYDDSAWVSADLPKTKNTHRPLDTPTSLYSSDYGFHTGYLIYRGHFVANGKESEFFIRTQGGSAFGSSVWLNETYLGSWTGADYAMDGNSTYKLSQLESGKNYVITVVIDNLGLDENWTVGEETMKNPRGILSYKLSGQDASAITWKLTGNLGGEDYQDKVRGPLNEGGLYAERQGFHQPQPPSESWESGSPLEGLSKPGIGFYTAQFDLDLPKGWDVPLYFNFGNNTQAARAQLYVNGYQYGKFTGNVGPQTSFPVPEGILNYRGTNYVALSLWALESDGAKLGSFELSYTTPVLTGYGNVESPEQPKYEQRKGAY

[6] = tested on: Saccharomyces cerevisiae; experiment: Inhibition of yeast alpha glucosidase at 1 mM using p-nitrophenyl glycopyranoside preincubated for 5 mins followed by substrate addition measured after 20 mins by visible absorption spectroscopic method relative to control; method in brief: as §1
[7] = tested on: Oryza sativa; experiment: Inhibition of rice alpha-glucosidase at 1 mM using p-nitrophenyl glycopyranoside preincubated for 5 mins followed by substrate addition measured after 20 mins by visible absorption spectroscopic method relative to control; method in brief: as §1
[8] = tested on: Aspergillus niger; experiment: Inhibition of Aspergillus niger amyloglucosidase at 1 mM using p-nitrophenyl glycopyranoside preincubated for 5 mins followed by substrate addition measured after 20 mins by visible absorption spectroscopic method relative to control; method in brief: as §1
[9] = tested on: Prunus dulcis; experiment: Inhibition of almond beta-glucosidase at 1 mM using p-nitrophenyl glycopyranoside preincubated for 5 mins followed by substrate addition measured after 20 mins by visible absorption spectroscopic method relative to control; method in brief: as §1
[10] = molecular target: T2, Alpha-mannosidase (Canavalia ensiformis) (UniProt C0HJB3); experiment: Inhibition of jack bean alpha-mannosidase at 1 mM using p-nitrophenyl glycopyranoside preincubated for 5 mins followed by substrate addition measured after 20 mins by visible absorption spectroscopic method relative to control; method in brief: as §1
T2 sequence (whole entry): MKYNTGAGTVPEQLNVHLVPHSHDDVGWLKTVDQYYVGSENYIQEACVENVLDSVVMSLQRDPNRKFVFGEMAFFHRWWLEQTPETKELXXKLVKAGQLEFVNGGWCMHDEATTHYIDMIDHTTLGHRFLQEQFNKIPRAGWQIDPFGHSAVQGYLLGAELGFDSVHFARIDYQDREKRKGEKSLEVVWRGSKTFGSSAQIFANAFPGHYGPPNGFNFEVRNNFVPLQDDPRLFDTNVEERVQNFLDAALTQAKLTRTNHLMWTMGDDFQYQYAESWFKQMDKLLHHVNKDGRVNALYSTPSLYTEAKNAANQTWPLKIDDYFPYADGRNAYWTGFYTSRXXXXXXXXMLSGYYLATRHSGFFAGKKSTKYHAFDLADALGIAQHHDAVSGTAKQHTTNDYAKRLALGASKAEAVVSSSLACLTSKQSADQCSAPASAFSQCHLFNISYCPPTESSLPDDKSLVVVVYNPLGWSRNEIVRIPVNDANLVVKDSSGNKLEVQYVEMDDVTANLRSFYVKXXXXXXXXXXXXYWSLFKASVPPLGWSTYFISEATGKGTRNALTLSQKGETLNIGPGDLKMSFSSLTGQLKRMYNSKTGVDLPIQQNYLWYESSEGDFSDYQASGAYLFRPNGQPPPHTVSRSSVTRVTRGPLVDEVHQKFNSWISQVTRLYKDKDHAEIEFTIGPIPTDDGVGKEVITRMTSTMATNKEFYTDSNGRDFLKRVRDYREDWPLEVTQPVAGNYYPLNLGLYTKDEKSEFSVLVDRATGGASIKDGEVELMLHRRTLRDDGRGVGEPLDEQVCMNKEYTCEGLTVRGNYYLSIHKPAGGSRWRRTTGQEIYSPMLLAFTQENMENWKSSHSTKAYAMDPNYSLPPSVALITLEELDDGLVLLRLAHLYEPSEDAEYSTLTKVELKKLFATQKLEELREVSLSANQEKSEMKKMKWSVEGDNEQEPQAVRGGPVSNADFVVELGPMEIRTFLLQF

[11] = tested on: Cornu aspersum; experiment: Inhibition of snail beta-mannosidase at 1 mM using p-nitrophenyl glycopyranoside preincubated for 5 mins followed by substrate addition measured after 20 mins by visible absorption spectroscopic method relative to control; method in brief: as §1
[12] = tested on: Canavalia ensiformis; experiment: Inhibition of jack bean beta-N-acetylglucosaminidase at 1 mM using p-nitrophenyl glycopyranoside preincubated for 5 mins followed by substrate addition measured after 20 mins by visible absorption spectroscopic method relative to control; method in brief: as §1

Chain of Beta-galactosidase (Escherichia coli) (Q8VNN2 whole entry, looked up): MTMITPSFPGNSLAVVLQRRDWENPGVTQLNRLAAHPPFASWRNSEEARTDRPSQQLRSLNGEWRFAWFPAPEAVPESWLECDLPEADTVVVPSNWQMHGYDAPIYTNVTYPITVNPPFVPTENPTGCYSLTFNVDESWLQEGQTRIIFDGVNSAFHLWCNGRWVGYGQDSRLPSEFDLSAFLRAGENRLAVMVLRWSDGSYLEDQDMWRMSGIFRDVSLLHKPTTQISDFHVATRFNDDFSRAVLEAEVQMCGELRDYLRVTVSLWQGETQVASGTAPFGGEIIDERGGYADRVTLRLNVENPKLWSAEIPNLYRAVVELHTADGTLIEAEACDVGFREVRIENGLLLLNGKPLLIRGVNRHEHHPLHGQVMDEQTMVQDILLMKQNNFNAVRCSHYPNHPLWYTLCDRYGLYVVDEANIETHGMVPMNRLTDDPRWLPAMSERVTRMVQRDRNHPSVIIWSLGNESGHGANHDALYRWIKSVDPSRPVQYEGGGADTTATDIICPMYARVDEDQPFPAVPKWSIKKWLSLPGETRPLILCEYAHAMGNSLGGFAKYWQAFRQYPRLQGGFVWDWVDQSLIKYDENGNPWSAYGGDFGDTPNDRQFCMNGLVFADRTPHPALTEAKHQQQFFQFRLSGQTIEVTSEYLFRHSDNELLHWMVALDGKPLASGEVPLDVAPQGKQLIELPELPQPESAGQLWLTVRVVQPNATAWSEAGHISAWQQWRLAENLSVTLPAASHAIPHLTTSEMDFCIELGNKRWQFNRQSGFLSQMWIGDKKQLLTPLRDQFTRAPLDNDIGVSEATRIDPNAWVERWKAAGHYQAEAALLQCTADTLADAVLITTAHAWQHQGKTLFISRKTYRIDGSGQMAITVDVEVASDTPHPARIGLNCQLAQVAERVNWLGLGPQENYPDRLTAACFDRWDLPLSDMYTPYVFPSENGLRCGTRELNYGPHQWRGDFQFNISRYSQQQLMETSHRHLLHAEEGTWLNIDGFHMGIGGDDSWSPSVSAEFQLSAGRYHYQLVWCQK
Chain of Alpha-galactosidase (Coffea arabica) (Q42656 16-378 limits assumed): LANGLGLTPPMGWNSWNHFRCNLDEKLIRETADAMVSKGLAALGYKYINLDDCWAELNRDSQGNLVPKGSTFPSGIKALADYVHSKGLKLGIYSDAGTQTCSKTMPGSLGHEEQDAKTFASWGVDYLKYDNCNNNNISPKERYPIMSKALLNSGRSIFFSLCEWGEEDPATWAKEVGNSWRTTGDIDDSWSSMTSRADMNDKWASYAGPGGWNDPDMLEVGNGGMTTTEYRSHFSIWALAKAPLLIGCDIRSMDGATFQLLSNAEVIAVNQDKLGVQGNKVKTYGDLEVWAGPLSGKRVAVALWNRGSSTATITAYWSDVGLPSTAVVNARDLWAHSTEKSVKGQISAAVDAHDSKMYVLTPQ

## O[C@@H]1[C@H](O)CN[C@@H]1c1cn(Cc2ccccc2)nn1
[1]
  inhibition: inactive
[2]
  inhibition: 84%
[3]
  IC50: 168 µM
[4]
  inhibition: inactive
[5]
  inhibition: inactive
[6]
  inhibition: inactive
[7]
  inhibition: inactive
[8]
  inhibition: inactive
[9]
  inhibition: inactive
[10]
  inhibition: inactive
[11]
  inhibition: inactive
[12]
  inhibition: inactive
